≈ marks a conversion by molar mass, not a printed value. Calls of active or inactive are those of the source. The rule behind the calls is not given here.
Legend:
[1] = test system: Cryptococcus neoformans; experiment: Antifungal activity against Cryptococcus neoformans ATCC 90112; format: functional
[2] = test system: Candida albicans; experiment: Antifungal activity against Candida albicans ATCC 10231; format: functional
[3] = biological target: T1, Phospholipase B (Cryptococcus neoformans, UniProt Q9P8P2); experiment: Inhibition of Cryptococcus neoformans H99 PLB1activity
T1 sequence (Q9P8P2 whole entry): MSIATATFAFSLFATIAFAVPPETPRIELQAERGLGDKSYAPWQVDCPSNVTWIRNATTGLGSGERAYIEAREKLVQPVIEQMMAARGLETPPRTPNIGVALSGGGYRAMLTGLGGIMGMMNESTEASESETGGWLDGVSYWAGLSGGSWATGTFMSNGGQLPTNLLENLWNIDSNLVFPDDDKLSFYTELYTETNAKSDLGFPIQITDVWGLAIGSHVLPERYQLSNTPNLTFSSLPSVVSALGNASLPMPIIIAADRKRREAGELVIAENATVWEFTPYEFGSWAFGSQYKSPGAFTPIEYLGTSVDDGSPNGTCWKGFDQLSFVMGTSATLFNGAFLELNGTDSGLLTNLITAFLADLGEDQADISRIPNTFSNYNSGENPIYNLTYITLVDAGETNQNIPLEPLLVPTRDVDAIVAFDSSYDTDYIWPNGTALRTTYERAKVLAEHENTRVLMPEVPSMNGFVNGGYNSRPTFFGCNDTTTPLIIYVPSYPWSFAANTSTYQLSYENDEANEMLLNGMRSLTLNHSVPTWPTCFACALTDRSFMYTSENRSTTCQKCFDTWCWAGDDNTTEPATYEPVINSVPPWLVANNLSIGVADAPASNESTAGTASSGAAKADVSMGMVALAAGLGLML
Procedure, shortened: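 Secreted enzyme from C. neoformans var. grubii H99 grown 72 h on SDA at 30 °C; cells washed and held 24 h at 37 °C in imidazole buffer pH 5.5, and the cell-free supernatant was used. Radiometric assay at 37 °C, pH 4.0 imidazole acetate, with 1 µg protein, 800 µM DPPC plus [14C]DPPC, for 22 min. Lipids were separated by TLC. Compounds at 0.25–250 µM in triplicate, with inhibition relative to the inhibitor-free control.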

[4] = biological target: Phospholipase A2, major isoenzyme (Sus scrofa) (UniProt P00592); experiment: Inhibition of porcine pancreatic PLA2 activity at 250 uM
Phospholipase A2, major isoenzyme (Sus scrofa), sequence (P00592 23-146 limits assumed): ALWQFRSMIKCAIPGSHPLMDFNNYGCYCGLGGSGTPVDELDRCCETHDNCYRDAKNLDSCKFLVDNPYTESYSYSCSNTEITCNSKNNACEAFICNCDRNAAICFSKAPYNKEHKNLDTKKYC
Procedure, shortened: (§1)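 Porcine pancreatic PLA2 was diluted in 10 mM Tris/HCl with 10 mM CaCl2, pH 8.2. It was run in the same radiometric assay as the fungal enzyme at 37 °C, using 800 µM DPPC with [14C]DPPC, for a 1 h reaction. Compounds were tested at 250, 25, 2.5 and 0.25 µM final, and inhibition was relative to the inhibitor-free control.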

[5] = test system: RBCs; experiment: Hemolytic activity as a measure of cytotoxicity against human red blood cells at 350 uM; format: functional, Erythrocyte
[6] = test system: RBCs; experiment: Hemolytic activity as a measure of cytotoxicity against human red blood cells at 175 uM; format: functional, Erythrocyte
[7] = test system: RBCs; experiment: Hemolytic activity as a measure of cytotoxicity against human red blood cells at 87.5 uM; format: functional, Erythrocyte
[8] = test system: RBCs; experiment: Hemolytic activity as a measure of cytotoxicity against human red blood cells at 35 uM; format: functional, Erythrocyte
[9] = test system: RBCs; experiment: Hemolytic activity as a measure of cytotoxicity against human red blood cells at 3.5 uM; format: functional, Erythrocyte
[10] = biological target: Phospholipase A2, major isoenzyme (Sus scrofa) (UniProt P00592); experiment: Inhibition of porcine pancreatic PLA2 activity at 25 uM and below; procedure, shortened: as §1
[11] = test system: Aspergillus flavus; experiment: Antifungal activity against Aspergillus flavus ATCC 204 304; format: functional
[12] = test system: Lomentospora prolificans; experiment: Antifungal activity against Scedosporium prolificans 1-003-040; format: functional
[13] = test system: Scedosporium boydii; experiment: Antifungal activity against Scedosporium apiospermum 1-003-056; format: functional
[14] = test system: Aspergillus fumigatus; experiment: Antifungal activity against Aspergillus fumigatus ATCC 204 305; format: functional
[15] = test system: Aspergillus terreus; experiment: Antifungal activity against Aspergillus terreus ATCC 03-232-378; format: functional
[16] = test system: Fusarium solani; experiment: Antifungal activity against Fusarium solani 04-132-4207; format: functional
[17] = Cryptococcus neoformans, ATCC 90112, read-out: MIC
[18] = Candida albicans, ATCC 10231, read-out: MIC

SMILES | MIC [1, 17] | MIC [2, 18] | IC50 [3] | Activity [5] | Activity [6] | Activity [7] | Activity [8] | Activity [9] | further results
C[N+]1(CCCCCCCCCCCC[N+]2(C)CCOCC2)CCOCC1 | 44 µM | 88 µM | > 250 µM |  |  |  |  |  | 
CCCC[N+](CCCC)(CCCC)CCCCCCCCCCCC[N+](CCCC)(CCCC)CCCC [listing 1 of 2 here] | 2.2 µM | 5.5 µM |  |  |  |  |  |  | 
CC(C)CC[N+](CCCCCCCCCCCC[N+](CCC(C)C)(CCC(C)C)CCC(C)C)(CCC(C)C)CCC(C)C.[Cl-].[Cl-] | 4.4 µM | 2.2 µM | > 7.5 µM | 100% | 30% | 4% | 0% | 0% | inhibition [4]: 90%; inhibition [10]: inactive
C(CCCCCC[N+]12CCC(CC1)CC2)CCCCC[N+]12CCC(CC1)CC2 | 350 µM | ≥ 350 µM | > 250 µM |  |  |  |  |  | 
CCCC[N+](CCCC)(CCCC)CCCCCCCCCCCC[N+](CCCC)(CCCC)CCCC.[Cl-].[Cl-] |  |  | 10 µM | 100% | 5% | 0% | 0% | 0% | MIC [11]: 22 µM; MIC [12]: 5.5 µM; MIC [13]: 2.8 µM; MIC [1]: 2.2 µM; MIC [2]: 5.5 µM; MIC [14]: 11 µM; MIC [15]: 5.5 µM; MIC [16]: 5.5 µM
C[C@@H]1[C@H](O)[C@@H](C)/C=C/C=C/C=C/C=C/C=C/C=C/C=C/[C@H](O[C@@H]2O[C@H](C)[C@@H](O)[C@H](N)[C@@H]2O)C[C@@H]2O[C@](O)(C[C@@H](O)C[C@@H](O)[C@H](O)CC[C@@H](O)C[C@@H](O)CC(=O)O[C@H]1C)C[C@H](O)[C@H]2C(=O)O [AMPHOTERICIN B] | 0.54 µM (≈ 0.499 µg/mL) | 0.54 µM (≈ 0.499 µg/mL) |  |  |  |  |  |  | MIC [11]: 0.54 µM (≈ 0.499 µg/mL); MIC [12]: 4.3 µM (≈ 3.97 µg/mL); MIC [13]: 0.54 µM (≈ 0.499 µg/mL); MIC [14]: 0.54 µM (≈ 0.499 µg/mL); MIC [15]: 1.1 µM (≈ 1.02 µg/mL); MIC [16]: 0.27 µM (≈ 0.25 µg/mL)
CCCCC[N+](CCCCC)(CCCCC)CCCCCCCCCCCC[N+](CCCCC)(CCCCC)CCCCC.[Br-].[Br-] | 5.5 µM | 5.5 µM | 3.5 µM | 100% | 5% | 0% | 0% | 0% | inhibition [4]: 90%; inhibition [10]: inactive
CCCCCC[N+](CCCCCC)(CCCCCC)CCCCCCCCCCCC[N+](CCCCCC)(CCCCCC)CCCCCC | 17.5 µM | 8.8 µM | 7.5 µM |  |  |  |  |  | inhibition [4]: 90%; inhibition [10]: inactive
CCCC[P+](CCCC)(CCCC)CCCCCCCCCCCC[P+](CCCC)(CCCC)CCCC.[Br-].[Br-] | 2.5 µM | 8.8 µM | > 25 µM | 15% | 0% | 0% | 0% | 0% | 
CC[N+](CC)(CC)CCCCCCCCCCCC[N+](CC)(CC)CC | 11 µM | 22 µM | > 250 µM |  |  |  |  |  | 
CCCC[N+](CCCC)(CCCC)CCCCCCCCCCCC[N+](CCCC)(CCCC)CCCC [listing 2 of 2 here] |  |  |  |  |  |  |  |  | inhibition [4]: 90%; inhibition [10]: inactive
CCCC[N+]1(CCCCCCCCCCCC[N+]2(CCCC)CCCC2)CCCC1.[Cl-].[Cl-] | 88 µM | 88 µM | > 250 µM | 0% | 0% | 0% | 0% | 0% | 
CCC[N+](CCC)(CCC)CCCCCCCCCCCC[N+](CCC)(CCC)CCC | 5.5 µM | 10 µM | 7 µM |  |  |  |  |  | 
CCCCCCCC[N+](CCCCCCCC)(CCCCCCCC)CCCCCCCCCCCC[N+](CCCCCCCC)(CCCCCCCC)CCCCCCCC | 35 µM | 100 µM | > 250 µM |  |  |  |  |  | 
C[N+]1(CCCCCCCCCCCC[N+]2(C)CCCC2)CCCC1 | 175 µM | 175 µM | > 250 µM |  |  |  |  |  | 
C[N+](C)(C)CCCCCCCCCC[N+](C)(C)C.[Br-].[Br-] [DECAMETHONIUM BROMIDE] | ≥ 350 µM | ≥ 350 µM | > 250 µM | 0% | 0% | 0% | 0% | 0% | 
C[N+](C)(C)CCCCCCCCCCCC[N+](C)(C)C.[Br-].[Br-] | 175 µM | 175 µM | > 250 µM | 0% | 0% | 0% | 0% | 0% | inhibition [4]: inactive; inhibition [10]: inactive
